# Laboratory results as given in ChEMBL document CHEMBL1130321, “Synthesis and in vitro activity of 3 beta-substituted-3 alpha-hydroxypregnan-20-ones: allosteric modulators of the GABAA receptor” (J Med Chem, 1997).
# Molecular target: T1, GABA-A receptor; alpha-1/beta-2/gamma-2 (Homo sapiens) (UniProt P14867+P47870+P18507)
# Test: Efficacy as fractional response (FR) relative to GABA maximal current elicited in Xenopus oocytes
# Assay type: functional, cell-based
# Conditions: Oocyte
# How it was run: (§1)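 Xenopus oocytes were injected with human α1, β2 and γ2L cRNAs at 1:1:1, ~1 ng each. Two-electrode voltage clamp was done in frog Ringer (HEPES 5 mM, pH 7.4). Currents were scaled to the maximum elicited by 3 mM GABA. Steroid was applied in increasing concentrations to a fixed GABA response of ~0.05 fractional current, with DMSO 0.3% final. Data were fitted to a four-parameter logistic and given as mean ± SEM.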
row,Compound,Efficacy
1,CC(=O)[C@H]1CC[C@H]2[C@@H]3CC[C@H]4C[C@@](O)(C(F)(F)F)CC[C@]4(C)[C@H]3CC[C@]12C,0.3
2,CC(=O)[C@H]1CC[C@H]2[C@@H]3CC[C@H]4C[C@@](O)(CN=[N+]=[N-])CC[C@]4(C)[C@H]3CC[C@]12C,0.8
3,CC(=O)[C@H]1CC[C@H]2[C@@H]3CC[C@H]4C[C@](C)(O)CC[C@]4(C)[C@H]3CC[C@]12C [GANAXOLONE],0.8
4,CC(=O)[C@H]1CC[C@H]2[C@@H]3CC[C@H]4C[C@H](O)CC[C@]4(C)[C@H]3CC[C@]12C [BREXANOLONE],0.91

# Molecular target: T1, GABA-A receptor; alpha-1/beta-2/gamma-2 (Homo sapiens)
# Test: Hill value, slope calculated from GABA-current potentiation in Xenopus oocytes
# Assay type: functional, cell-based
# Conditions: Oocyte
# How it was run: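 Xenopus oocytes injected 1:1:1 with human α1, β2, γ2L cRNAs (~1 ng each per cell); two-electrode voltage clamp in frog Ringer (NaCl 115, KCl 2, CaCl2 1.8, HEPES 5 mM, pH 7.4). Steroid DMSO stocks diluted […] (DMSO 0.3% final). Increasing steroid applied on a GABA response set to ~5% of the 3 mM GABA maximum. Data fit to a four-parameter logistic; mean ± SEM.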
row,Compound,Hill coefficient
1,CCCC(C)C1(CC)C(=O)NC(=O)NC1=O (stereo not given),1
2,CC(=O)[C@H]1CC[C@H]2[C@@H]3CC[C@H]4C[C@@](O)(COCc5ccccc5)CC[C@]4(C)[C@H]3CC[C@]12C,1.6
3,CC(=O)[C@H]1CC[C@H]2[C@@H]3CC[C@H]4C[C@@](O)(CC#N)CC[C@]4(C)[C@H]3CC[C@]12C,1

# Molecular target: GABA-A receptor; anion channel
# Test: Ability to allosterically modulate the binding of [35S]TBPS to gamma-aminobutyric-acid A receptor in rat brain cortical P2 membranes.
# Assay type: cell membranes, Membrane
# Conditions: not given
# How it was run: (§2)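 Rat cortical P2 membranes washed in 200 mM NaCl/50 mM Na-K phosphate pH 7.4. Incubated with 2 nM [35S]TBPS, 5 µM GABA and compound at nine concentrations from 1 nM to 10 µM final (DMSO 0.5% final), 90 min at room temperature. Nonspecific binding was defined with 2 µM unlabeled TBPS. Read-out was filtration and scintillation counting. IC50 and Imax came from partial or full inhibition fits chosen by F-test. Values are mean ± SEM of 3-9 experiments.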
row,Compound,IC50
1,CC(=O)[C@H]1CC[C@H]2[C@@H]3CC[C@H]4C[C@@](O)(CO)CC[C@]4(C)[C@H]3CC[C@]12C,2130 nM
2,C=CCC[C@@]1(O)CC[C@@]2(C)[C@@H](CC[C@@H]3[C@@H]2CC[C@]2(C)[C@@H](C(C)=O)CC[C@@H]32)C1,325 nM
3,C=CC[C@@]1(O)CC[C@@]2(C)[C@@H](CC[C@@H]3[C@@H]2CC[C@]2(C)[C@@H](C(C)=O)CC[C@@H]32)C1,231 nM
4,CC[C@@]1(O)CC[C@@]2(C)[C@@H](CC[C@@H]3[C@@H]2CC[C@]2(C)[C@@H](C(C)=O)CC[C@@H]32)C1,257 nM
5,COC[C@@]1(O)CC[C@@]2(C)[C@H](CC[C@@H]3[C@@H]2CC[C@]2(C)[C@@H](C(C)=O)CC[C@@H]32)C1,40 nM
6,CCOC[C@@]1(O)CC[C@@]2(C)[C@@H](CC[C@@H]3[C@@H]2CC[C@]2(C)[C@@H](C(C)=O)CC[C@@H]32)C1,230 nM
7,C#CC[C@@]1(O)CC[C@@]2(C)[C@@H](CC[C@@H]3[C@@H]2CC[C@]2(C)[C@@H](C(C)=O)CC[C@@H]32)C1,50 nM
8,CC(=O)[C@H]1CC[C@H]2[C@@H]3CC[C@H]4C[C@@](O)(C(F)(F)F)CC[C@]4(C)[C@H]3CC[C@]12C,266 nM
9,C#C[C@@]1(O)CC[C@@]2(C)[C@@H](CC[C@@H]3[C@@H]2CC[C@]2(C)[C@@H](C(C)=O)CC[C@@H]32)C1,64 nM
10,C=C[C@@]1(O)CC[C@@]2(C)[C@@H](CC[C@@H]3[C@@H]2CC[C@]2(C)[C@@H](C(C)=O)CC[C@@H]32)C1,120 nM
11,C=C=CC[C@@]1(O)CC[C@@]2(C)[C@@H](CC[C@@H]3[C@@H]2CC[C@]2(C)[C@@H](C(C)=O)CC[C@@H]32)C1,365 nM
12,CC(=O)[C@H]1CC[C@H]2[C@@H]3CC[C@H]4C[C@@](O)(COCc5ccccc5)CC[C@]4(C)[C@H]3CC[C@]12C,376 nM
13,CC(=O)[C@H]1CC[C@H]2[C@@H]3CC[C@H]4C[C@@](O)(CN=[N+]=[N-])CC[C@]4(C)[C@H]3CC[C@]12C,27 nM
14,CC(=O)[C@H]1CC[C@H]2[C@@H]3CC[C@H]4C[C@](C)(O)CC[C@]4(C)[C@H]3CC[C@]12C [GANAXOLONE],80 nM
15,CC(=O)[C@H]1CC[C@H]2[C@@H]3CC[C@H]4C[C@@](O)(CC#N)CC[C@]4(C)[C@H]3CC[C@]12C,614 nM
16,CC(=O)[C@H]1CC[C@H]2[C@@H]3CC[C@H]4C[C@H](O)CC[C@]4(C)[C@H]3CC[C@]12C [BREXANOLONE],51 nM

# Species: Rattus norvegicus
# Test: Percent of maximal extent of inhibition was calculated by fitting [35S]TBPS inhibition data to a sigmoid function (rat brain cortical P2 membranes).
# Assay type: functional
# Conditions: not given
# How it was run: as §2
row,Compound,Imax
1,CC(=O)[C@H]1CC[C@H]2[C@@H]3CC[C@H]4C[C@@](O)(CO)CC[C@]4(C)[C@H]3CC[C@]12C,101%
2,C=CCC[C@@]1(O)CC[C@@]2(C)[C@@H](CC[C@@H]3[C@@H]2CC[C@]2(C)[C@@H](C(C)=O)CC[C@@H]32)C1,59%
3,C=CC[C@@]1(O)CC[C@@]2(C)[C@@H](CC[C@@H]3[C@@H]2CC[C@]2(C)[C@@H](C(C)=O)CC[C@@H]32)C1,59%
4,CC[C@@]1(O)CC[C@@]2(C)[C@@H](CC[C@@H]3[C@@H]2CC[C@]2(C)[C@@H](C(C)=O)CC[C@@H]32)C1,69%
5,COC[C@@]1(O)CC[C@@]2(C)[C@H](CC[C@@H]3[C@@H]2CC[C@]2(C)[C@@H](C(C)=O)CC[C@@H]32)C1,103%
6,CCOC[C@@]1(O)CC[C@@]2(C)[C@@H](CC[C@@H]3[C@@H]2CC[C@]2(C)[C@@H](C(C)=O)CC[C@@H]32)C1,104%
7,CCCC(C)C1(CC)C(=O)NC(=O)NC1=O (stereo not given),100%
8,C#CC[C@@]1(O)CC[C@@]2(C)[C@@H](CC[C@@H]3[C@@H]2CC[C@]2(C)[C@@H](C(C)=O)CC[C@@H]32)C1,43%
9,CC(=O)[C@H]1CC[C@H]2[C@@H]3CC[C@H]4C[C@@](O)(C(F)(F)F)CC[C@]4(C)[C@H]3CC[C@]12C,44%
10,C#C[C@@]1(O)CC[C@@]2(C)[C@@H](CC[C@@H]3[C@@H]2CC[C@]2(C)[C@@H](C(C)=O)CC[C@@H]32)C1,93%
11,C=C[C@@]1(O)CC[C@@]2(C)[C@@H](CC[C@@H]3[C@@H]2CC[C@]2(C)[C@@H](C(C)=O)CC[C@@H]32)C1,94%
12,C=C=CC[C@@]1(O)CC[C@@]2(C)[C@@H](CC[C@@H]3[C@@H]2CC[C@]2(C)[C@@H](C(C)=O)CC[C@@H]32)C1,57%
13,CC(=O)[C@H]1CC[C@H]2[C@@H]3CC[C@H]4C[C@@](O)(COCc5ccccc5)CC[C@]4(C)[C@H]3CC[C@]12C,57%
14,CC(=O)[C@H]1CC[C@H]2[C@@H]3CC[C@H]4C[C@@](O)(CN=[N+]=[N-])CC[C@]4(C)[C@H]3CC[C@]12C,99%
15,CC(=O)[C@H]1CC[C@H]2[C@@H]3CC[C@H]4C[C@](C)(O)CC[C@]4(C)[C@H]3CC[C@]12C [GANAXOLONE],94%
16,CC(=O)[C@H]1CC[C@H]2[C@@H]3CC[C@H]4C[C@@](O)(CC#N)CC[C@]4(C)[C@H]3CC[C@]12C,38%
17,CC(=O)[C@H]1CC[C@H]2[C@@H]3CC[C@H]4C[C@H](O)CC[C@]4(C)[C@H]3CC[C@]12C [BREXANOLONE],95%

# Molecular target: T2, GABA-A receptor; alpha-1/beta-2/gamma-2 (Homo sapiens, UniProt P14867+P18507+P47870)
# T2 sequence (P14867 whole entry): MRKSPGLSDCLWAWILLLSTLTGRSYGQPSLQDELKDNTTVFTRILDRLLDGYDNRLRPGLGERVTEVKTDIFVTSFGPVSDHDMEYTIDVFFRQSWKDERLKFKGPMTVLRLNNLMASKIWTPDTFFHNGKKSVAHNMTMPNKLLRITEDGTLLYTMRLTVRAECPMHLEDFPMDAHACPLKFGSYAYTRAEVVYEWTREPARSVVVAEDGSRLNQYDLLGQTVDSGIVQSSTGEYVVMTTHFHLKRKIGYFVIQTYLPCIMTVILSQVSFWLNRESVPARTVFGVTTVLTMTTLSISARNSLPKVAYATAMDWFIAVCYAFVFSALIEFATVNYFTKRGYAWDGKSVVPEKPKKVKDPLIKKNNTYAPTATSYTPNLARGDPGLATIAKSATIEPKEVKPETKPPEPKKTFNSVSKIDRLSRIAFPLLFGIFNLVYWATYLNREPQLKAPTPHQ
# T2 sequence (P47870 whole entry): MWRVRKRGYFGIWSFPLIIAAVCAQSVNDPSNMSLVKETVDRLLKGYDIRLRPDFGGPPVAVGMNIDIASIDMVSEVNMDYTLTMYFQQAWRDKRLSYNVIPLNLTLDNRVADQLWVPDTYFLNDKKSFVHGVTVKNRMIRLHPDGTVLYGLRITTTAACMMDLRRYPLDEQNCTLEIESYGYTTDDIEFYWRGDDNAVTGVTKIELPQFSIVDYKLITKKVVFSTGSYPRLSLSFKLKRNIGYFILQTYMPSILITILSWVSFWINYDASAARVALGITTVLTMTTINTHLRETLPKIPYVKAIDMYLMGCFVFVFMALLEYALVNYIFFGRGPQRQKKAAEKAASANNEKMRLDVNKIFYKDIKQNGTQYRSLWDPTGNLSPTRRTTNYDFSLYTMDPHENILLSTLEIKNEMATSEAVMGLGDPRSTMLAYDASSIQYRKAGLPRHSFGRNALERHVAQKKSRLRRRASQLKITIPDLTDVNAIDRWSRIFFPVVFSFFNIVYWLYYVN
# T2 sequence (P18507 whole entry): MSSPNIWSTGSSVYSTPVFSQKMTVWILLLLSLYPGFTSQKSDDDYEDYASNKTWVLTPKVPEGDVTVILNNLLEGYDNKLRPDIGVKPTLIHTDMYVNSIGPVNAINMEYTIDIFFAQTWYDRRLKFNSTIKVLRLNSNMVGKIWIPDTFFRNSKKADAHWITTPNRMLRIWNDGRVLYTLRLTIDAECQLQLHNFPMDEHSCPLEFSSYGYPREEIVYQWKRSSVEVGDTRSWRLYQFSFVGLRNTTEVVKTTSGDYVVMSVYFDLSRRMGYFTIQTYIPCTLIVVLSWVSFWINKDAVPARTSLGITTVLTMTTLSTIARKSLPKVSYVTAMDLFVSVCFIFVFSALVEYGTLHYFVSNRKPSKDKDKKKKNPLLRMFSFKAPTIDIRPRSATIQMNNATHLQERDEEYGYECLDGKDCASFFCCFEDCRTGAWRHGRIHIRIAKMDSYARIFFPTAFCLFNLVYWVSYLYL
# Test: Potentiation of GABA-activated currents in Xenopus oocytes expressing cloned human alpha-1-beta-2-gamma-2L subunits of GABA-A receptor
# Assay type: functional, cell-based, Oocyte
# Conditions: not given
# How it was run: as §1
row,Compound,EC50
1,CC(=O)[C@H]1CC[C@H]2[C@@H]3CC[C@H]4C[C@@](O)(CO)CC[C@]4(C)[C@H]3CC[C@]12C,~20000 nM
2,CC(=O)[C@H]1CC[C@H]2[C@@H]3CC[C@H]4C[C@@](O)(C(F)(F)F)CC[C@]4(C)[C@H]3CC[C@]12C,390 nM
3,CC(=O)[C@H]1CC[C@H]2[C@@H]3CC[C@H]4C[C@@](O)(CN=[N+]=[N-])CC[C@]4(C)[C@H]3CC[C@]12C,150 nM
4,CC(=O)[C@H]1CC[C@H]2[C@@H]3CC[C@H]4C[C@](C)(O)CC[C@]4(C)[C@H]3CC[C@]12C [GANAXOLONE],260 nM
5,CC(=O)[C@H]1CC[C@H]2[C@@H]3CC[C@H]4C[C@H](O)CC[C@]4(C)[C@H]3CC[C@]12C [BREXANOLONE],160 nM
